HTRA1 inhibitor: inhibitors of human serine peptidase HTRA1; recombinant HTRA1, FP-rhodamine activity-based probe, fluorescence polarization; hit rate 0.5% among 340,000; inhibition, % at 5.96 µM; in the data active = inhibition above about 36%;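 also: 0% = enzyme with DMSO and 100% = wells lacking enzyme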
PRMT1 FP inh: PRMT1 (human) inhibition, primary screen; Q99873; recombinant PRMT1, activity-based probe fluorescence polarization; inhibition, % at 2.79 µM; hit rate 1.3% among 370,000;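 active = inhibition above about 21% made by adding two undisclosed values, limit read from the data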
ABHD4 inh: inhibitors of mouse ABHD4; Q8VD66; purified mABHD4, FP-Rh probe fluorescence polarization; inhibition, % at 8.92 µM; hit rate 0.54% among 370,000;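 active = inhibition exceeding the mean over every tested compound plus 3 SD, cut at about 30% in these data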;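 also: 0% = plate median of compound wells and 100% = S159A mutant with DMSO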
Target sequence (Q8VD66 whole entry, looked up): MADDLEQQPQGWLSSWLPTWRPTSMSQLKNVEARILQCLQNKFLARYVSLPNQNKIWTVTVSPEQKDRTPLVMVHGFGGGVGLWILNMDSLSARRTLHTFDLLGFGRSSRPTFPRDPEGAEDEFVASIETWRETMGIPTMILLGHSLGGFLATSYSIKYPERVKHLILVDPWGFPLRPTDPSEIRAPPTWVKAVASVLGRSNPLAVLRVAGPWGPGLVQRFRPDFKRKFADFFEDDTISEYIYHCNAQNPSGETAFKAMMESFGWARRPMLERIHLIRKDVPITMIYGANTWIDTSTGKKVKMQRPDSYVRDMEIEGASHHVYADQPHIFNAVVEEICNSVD
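Test system: mABHD4 protein; Read-out basis: % inhibition; Incubation: 45 min + 60 min at 25 °C; Repeats: single replicate; Technique: fluorescence polarization with parallel and perpendicular emission, 525/598 nm; Compound: 8.92 µM, single dose; Benchmarks: full inhibition S159A mutant plus DMSO, zero as sample-well median.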
LEDGF integ inh: blocks HIV-1 LEDGF/p75-dependent DNA integration. TR-FRET IN-LEDGF/p75 DNA integration, Eu/Cy5. inhibition, % at 3.7 µM. hit rate 0.64% among 370,000;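 active = inhibition above the screen-wide mean plus 3 SD, cut at about 13% in these data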;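 also: signal is the Cy5 over europium emission ratio at 671 and 618 nm; 0% = plate median of compound wells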
DAGLB inh: diacylglycerol lipase beta (human) inhibition | Q8NCG7 | HEK293T DAGLB membrane lysate, EnzChek fluorogenic substrate | inhibition, % at 5.17 µM | hit rate 0.059% among 340,000 | AID 504411; in the data active = inhibition above about 34%;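 also: 0% = enzyme with vehicle and 100% = wells lacking enzyme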
rCAG binder: molecules binding r(CAG) RNA repeats; r(CAG) RNA repeat, TO-PRO-1 dye displacement fluorescence; inhibition, % at 3 µM; hit rate 1.3% among 370,000; AID 651821;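 active = inhibition above the plate cutoff, the mean of all test compounds on that plate plus 3 SD, cut at about 35% in these data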;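 also: 0% = DMSO alone and 100% = 100 µM mitoxantrone as full dye displacement; higher means more dye released from RNA so lower well fluorescence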
ABHD4 confirm: confirmation of mouse ABHD4 inhibitors | shares compounds with ABHD4 inh | purified mABHD4, FP-Rh probe fluorescence polarization | inhibition, % at 8.92 µM | hit rate 55% among 1,800 | AID 720658;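 active = mean inhibition across replicates above the hit cutoff set in the primary screen, cut at about 30% in these data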;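 also: 0% = wild-type ABHD4 with DMSO and 100% = catalytically dead S159A mutant with DMSO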
The depositor's hits bear a star; / = not tested or not shown. Most compounds without a hit are left out; they make up all but 3.2% or so of the library.

SMILES	HTRA1 inhibitor	PRMT1 FP inh	ABHD4 inh	LEDGF integ inh	DAGLB inh	rCAG binder	ABHD4 confirm
CC(=O)Nc1ccc(/C=C/c2ccc3cccc([N+](=O)[O-])c3n2)cc1	-15.7	4.6	-9.0	1.4	2.3	20.4	/
O=[N+]([O-])c1ccccc1N=Nc1ccc(O)cc1O	/	4.2	31.6*	-3.8	/	16.1	53.6*
Nc1[nH]c(C(=O)c2ccccc2)c(-c2ccc(Cl)c(F)c2)c1C(=O)NCCc1c[nH]c2ccccc12	/	2.2	40.1*	-9.0	/	5.8	42.6*
Cc1cc(C)cc(OCC(=O)Nc2cccc(C(=O)O)c2)c1	2.8	0.1	-6.8	1.6	0.7	5.3	/
CN(C)C1(CN=Cc2cc(Cl)cc([N+](=O)[O-])c2O)CCCCC1	33.9	12.2	36.4*	-2.7	20.9	33.8	44.9*
O=C(O)c1cc(NN=Nc2cccc([N+](=O)[O-])c2)cc([N+](=O)[O-])c1	-3.6	6.3	69.0*	-0.2	6.5	30.8	73.2*
Cc1c(C(=O)NNS(=O)(=O)c2ccccc2)sc(=S)n1C	4.6	0.8	5.0	-0.5	-0.9	1.2	/
CCN(CC)c1ccc(N)cc1S(=O)(=O)Nc1ccc(OC)cc1	7.2	6.8	3.1	-2.7	2.5	2.0	/
CCN(CC)S(=O)(=O)c1ccc(C(=O)NCc2ccc3c(c2)cc(C)n3C)cc1	-0.2	17.9	104.1*	6.6	0.8	18.0	0.4
NS(=O)(=O)c1ccc(NC(=O)CSc2ncnc3ccccc23)cc1	-5.4	9.4	0.4	1.7	-1.3	1.5	/
COc1cccc(Nc2ccc(C(=O)O)cc2[N+](=O)[O-])c1	0.5	-2.4	35.8*	-0.7	3.6	-0.2	47.0*
Cc1cc2cc(CNC(=O)c3ccc(S(=O)(=O)N4CCCCC4)cc3)ccc2n1C	-5.8	6.0	86.9*	6.7	5.2	18.6	-10.7
CC(c1ccccc1)N(NC(=O)C(O)(c1ccccc1)c1ccccc1)C(=O)c1ccccc1 (configuration not stated)	-6.7	-0.2	3.0	-2.8	10.3	-3.0	/
NS(=O)(=O)c1ccc(CNC(=O)c2cc(=O)[nH]c3ccccc23)cc1	2.6	-0.4	-4.9	4.1	1.8	6.2	/
Cc1ccc(Nc2nc(NCc3ccco3)c3ccccc3n2)cc1	-37.1	2.7	36.1*	-2.9	1.2	17.1	41.0*
CC/C(=C\C(=O)c1ccncc1)Nc1ccc(O)cc1	21.9	15.5	75.4*	3.4	0.7	-3.5	38.4*
Cc1cc2cc(CNC(=O)C(C)Oc3ccccc3)ccc2n1C (configuration not stated)	29.7	9.7	33.7*	0.4	3.8	-1.1	14.9
Cc1c(C)n2c(SCC(=O)NC3CCCCC3)nnc2[nH]c1=O	6.0	2.8	30.6*	-0.5	-1.2	-1.1	4.6
CCOC(=O)c1sc(Nc2ccc(OCC)cc2)nc1C	-7.7	0.1	7.7	-1.3	-2.2	-2.9	/
CC(=O)Nc1cccc(Oc2cc(C#N)c(C#N)cc2N2CCCCCC2)c1	-82.8	1.9	-27.6	-1.0	1.6	-1.4	/
Cc1cc2cc(CNC(=O)c3ccc(S(=O)(=O)N4CCCC4)cc3)ccc2n1C	24.7	3.4	38.8*	-1.2	3.0	18.6	11.1
CONc1nc(NC(C)(C)C)nc(OCC#N)n1	11.7	-2.6	7.1	0.3	0.0	-3.7	/
Cc1cc(CNC(=O)c2ccc3oc(C(C)C)nc3c2)nn1C	2.3	-4.8	-2.0	-1.4	-0.8	-4.1	/
CC(=O)NC(=S)Nc1ccc(NC(=S)NC(=O)/C=C/c2ccco2)cc1	-0.3	9.2	-6.9	3.4	1.9	20.1	/

From PubChem BioAssay
